Among the data in ChEMBL document CHEMBL1145196, “Medicinal chemistry driven approaches toward novel and selective serotonin 5-HT6 receptor ligands” (J Med Chem, 2005) are Activity and Ki values, retold here.

Test [1] concerns the target T1, 5-hydroxytryptamine receptor 6 (Homo sapiens, UniProt P50406). In words: Partial agonist activity against cAMP accumulation in C6 cells expressing 5-hydroxytryptamine 6 receptor. It counts as functional, cell-based. Particulars: Rattus norvegicus, filed as partial agonist.
The target of test [2] is T1, 5-hydroxytryptamine receptor 6. In words: Inhibition of [3H]LSD binding to human 5-hydroxytryptamine 6 receptor expressed in HEK293 cells. It counts as cell-based. Summed up:
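Bound ligand collected on polyethylenimine-pretreated glass fiber filters, washed with 50 mM Tris Cl pH 7.4, counted by liquid scintillation. Nonspecific binding defined with 100 µM serotonin. Competition data fitted by LIGAND; triplicate determinations per point.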

Test [3] shares this target. In words: Antagonist activity against cAMP accumulation in C6 cells expressing 5-hydroxytryptamine 6 receptor. It counts as functional, cell-based. Particulars: Rattus norvegicus, filed as antagonist. Summed up: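 C6 cells detached with trypsin 2 h before assay, seeded ~50 000 cells/well. Compounds added with or without forskolin for 30 min. Data are means of at least three separate experiments.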
(In general: Cyclic AMP is a second messenger, typically raised through Gs and lowered through Gi signalling.)

T1 sequence (P50406 whole entry): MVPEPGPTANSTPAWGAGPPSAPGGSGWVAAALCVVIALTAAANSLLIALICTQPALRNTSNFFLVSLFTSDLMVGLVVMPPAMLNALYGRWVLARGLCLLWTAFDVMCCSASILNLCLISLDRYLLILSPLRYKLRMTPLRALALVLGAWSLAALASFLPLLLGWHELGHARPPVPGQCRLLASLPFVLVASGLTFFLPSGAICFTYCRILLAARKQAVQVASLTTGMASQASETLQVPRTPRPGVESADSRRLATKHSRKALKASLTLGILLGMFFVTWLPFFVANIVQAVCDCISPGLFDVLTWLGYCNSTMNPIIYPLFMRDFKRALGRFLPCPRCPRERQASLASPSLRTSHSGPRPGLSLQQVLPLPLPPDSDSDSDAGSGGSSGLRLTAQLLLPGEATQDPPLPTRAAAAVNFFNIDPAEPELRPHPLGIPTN

For `Cc1c(S(=O)(=O)Nc2ccc3ccn(CCN(C)C)c3c2)sc2ccc(Cl)cc12`, the Activity result in test [1] was “Partial agonist”.
For orientation: Ki means a measure of affinity in units of concentration, obtained from inhibition or displacement. Lower therefore signals higher affinity. In the case of `Cc1c(S(=O)(=O)Nc2ccc3cc(C)n(CCN(C)C)c3c2)sc2ccc(Cl)cc12`, the Ki in test [2] was > 1000 nM.
Turning to `O=C1OCc2ccccc2N1C1CCN(S(=O)(=O)c2cccc3cccnc23)CC1`, in test [3], the Activity entry was “Antagonist”.
Regarding `O=S(=O)(Nc1ccc2ccn(CCN3CCCC3)c2c1)c1ccc2ccccc2c1`, the Ki in test [2] turned out to be 101 nM. For the same molecule, the Activity result in test [3] is “Antagonist”.
The corresponding values for `Cc1c(S(=O)(=O)Nc2ccc3[nH]cc(CN(C)C)c3c2)sc2ccc(Cl)cc12` are 5.3 nM and “Antagonist”.
The matching figures for `O=S(=O)(Nc1ccc2ccn(CCN3CCCC3)c2c1)c1c(Cl)nc2sccn12`: 52.2 nM and “Antagonist”.
The corresponding values for `CCN(CC)CCn1ccc2cc(NS(=O)(=O)c3c(Cl)nc4sccn34)ccc21` are 97.3 nM and “Antagonist”.
Consider `COc1ccc(OC)c(S(=O)(=O)N2CCC(N3C(=O)OCc4cccc(C)c43)CC2)c1`, for which, in test [2], affinity was put at a Ki of 131 nM. Also, the Activity entry in test [3] is “Antagonist”.
`CCN(CC)C(=O)C(=O)c1c[nH]c2ccc(NS(=O)(=O)c3cccc4cccnc34)cc12`: in test [2], the Ki is > 1000 nM.
Still for that read-out and setting: to `COc1ccc(Br)cc1S(=O)(=O)N1CCC(N2C(=O)OCc3cccc(C)c32)CC1` belongs > 1000 nM.
For the molecule `Cc1c(S(=O)(=O)Nc2ccc3[nH]cc(CCN4CCOCC4)c3c2)sc2ccc(Cl)cc12`, in test [2], the affinity corresponds to a Ki of 15.1 nM. Moreover, the Activity entry in test [3] is “Antagonist”.
Regarding `O=C1OCc2ccccc2N1C1CCN(S(=O)(=O)c2cccc3ccccc23)CC1`, the Activity entry in test [3] was “Antagonist”.
In test [2], `Cc1cc2cc(NS(=O)(=O)c3ccc4ccccc4c3)ccc2n1CCN(C)C` yielded an inhibition constant Ki of 85.8 nM. Moreover, the Activity result in test [3] was “Antagonist”.
The corresponding values for `Cc1cccc2c1N(C1CCN(S(=O)(=O)c3csc4ccccc34)CC1)C(=O)OC2` are 124 nM and “Antagonist”.
The corresponding values for `O=S(=O)(Nc1ccc2[nH]cc(CCN3CCOCC3)c2c1)c1ccc2ccccc2c1` are 132 nM and “Antagonist”.
In turn, `O=C1OCc2ccccc2N1C1CCN(S(=O)(=O)c2csc3ccccc23)CC1` displayed a Ki in test [2] of 126 nM. For the same molecule, the Activity result in test [3] is “Antagonist”.
The matching figures for `Cc1cc2cc(NS(=O)(=O)c3cccc4ccccc34)ccc2n1CCN(C)C`: 124 nM and “Antagonist”.
`Cc1c(S(=O)(=O)Nc2ccc3ccn(CCN4CCCC4)c3c2)sc2ccc(Cl)cc12` returned a Ki in test [2] of 109 nM. Moreover, the Activity result in test [3] was “Antagonist”.
The matching figures for `CN(C)CCn1ccc2c(NS(=O)(=O)c3ccc4ccccc4c3)cccc21`: 14.9 nM and “Antagonist”.
Consider `Cc1c(S(=O)(=O)Nc2ccc3[nH]cc(C(=O)C(=O)N(C)C)c3c2)sc2ccc(Cl)cc12`, for which the Ki in test [2] is > 1000 nM.
Regarding `CCN(CC)C(=O)C(=O)c1c[nH]c2ccc(NS(=O)(=O)c3c(Cl)nc4sccn34)cc12`, the Activity entry in test [3] is “Antagonist”.
Consider `CCN(CC)CCc1c[nH]c2ccc(NS(=O)(=O)c3ccc4ccccc4c3)cc12`, for which, in test [2], affinity was put at a Ki of 40.8 nM.
As to `CN1CCC(c2c[nH]c3ccc(NS(=O)(=O)c4cccc5ccccc45)cc23)CC1`, the Activity entry in test [3] is “Antagonist”.
The same measure, in the same setting: to `CN(C)CCn1ccc2cc(NS(=O)(=O)c3c(Cl)nc4sccn34)ccc21` belongs “Antagonist”.
`CN1CCC(c2c[nH]c3ccc(NS(=O)(=O)c4cccc5c(Cl)cccc45)cc23)CC1` showed a Ki in test [2] of 9.6 nM. Besides, in test [3], the Activity result is “Antagonist”.
Consider `O=S(=O)(Nc1ccc2[nH]cc(CCN3CCCC3)c2c1)c1cccc2ccccc12`, for which affinity in test [2] was put at a Ki of 4.5 nM. The Activity entry in test [3] was “Antagonist”.
The corresponding values for `O=S(=O)(Nc1ccc2[nH]cc(CCN3CCOCC3)c2c1)c1cccc2ccccc12` are 163 nM and “Antagonist”.
The corresponding values for `CN(C)CCn1ccc2c(NS(=O)(=O)c3cccc4ccccc34)cccc21` are 64.7 nM and “Antagonist”.
The matching figures for `Cc1cccc2c1N(C1CCN(S(=O)(=O)c3cccc4c(N(C)C)cccc34)CC1)C(=O)OC2`: 336 nM and “Antagonist”.
On to `CCN(CC)CCn1ccc2cc(NS(=O)(=O)c3cccc4ccccc34)ccc21`, for which, in test [2], the Ki was 116 nM. Moreover, the Activity entry in test [3] was “Antagonist”.
`Cc1cc2cc(NS(=O)(=O)c3c(Cl)nc4sccn34)ccc2n1CCN(C)C` registered a Ki in test [2] of 74.6 nM. The Activity result in test [3] was “Antagonist”.
`CN(C)CCn1ccc2cc(NS(=O)(=O)Cc3ccccc3)ccc21`: the Ki in test [2] is > 1000 nM.
Turning to `CCN(CC)CCn1ccc2cc(NS(=O)(=O)c3ccc4ccccc4c3)ccc21`, in test [2], the affinity corresponds to a Ki of 140 nM. For the same molecule, the Activity result in test [3] is “Antagonist”.
`CCN(CC)CCCc1c[nH]c2ccc(NS(=O)(=O)c3ccc4ccccc4c3)cc12`: in test [2], the Ki amounted to 163 nM. Further, the Activity entry in test [3] is “Antagonist”.
Turning to `Cc1c(S(=O)(=O)Nc2cccc3c2cc(C)n3CCN(C)C)sc2ccc(Cl)cc12`, the affinity in test [2], expressed as Ki, was 57.7 nM. The Activity entry in test [3] is “Antagonist”.
The corresponding values for `Cc1c(S(=O)(=O)Nc2ccc3[nH]cc(C4CCN(C)CC4)c3c2)sc2ccc(Cl)cc12` are 1 nM and “Antagonist”.
The corresponding values for `CN(C)CCc1c[nH]c2ccc(NS(=O)(=O)c3ccc4c(Cl)cccc4c3)cc12` are 0.2 nM and “Antagonist”.
Turning to `CNc1cc(NS(=O)(=O)c2ccc(N)cc2)cc(NC)n1`, the Ki in test [2] came out at 14.8 nM.
Turning to `CN(C)CCn1ccc2ccc(NS(=O)(=O)c3ccc4ccccc4c3)cc21`, in test [3], the Activity entry is “Antagonist”.
As for `O=S(=O)(Nc1ccc2ccn(CCN3CCCC3)c2c1)c1cccc2ccccc12`, the Ki in test [2] was 18.6 nM. In test [3], the Activity entry is “Antagonist”.
The corresponding values for `CN(C)CCn1ccc2cc(NS(=O)(=O)c3ccc4ccccc4c3)ccc21` are 57.7 nM and “Antagonist”.
In test [2], `CNc1cc(NS(=O)(=O)c2ccc(N)cc2)nc(NC)n1` gave a Ki of 44.7 nM.
On the same count and under the same terms, to `CCN(CC)C(=O)C(=O)c1c[nH]c2ccc(NS(=O)(=O)c3cccc4ccccc34)cc12` belongs > 1000 nM.
Take `O=S(=O)(CCc1cccc2ccccc12)Nc1ccc2ccn(CCN3CCCC3)c2c1`: the Ki in test [2] came to 195 nM. For the same molecule, the Activity result in test [3] is “Antagonist”.
For the molecule `CN(C)C(=O)C(=O)c1c[nH]c2ccc(NS(=O)(=O)c3c(Cl)nc4sccn34)cc12`, the Activity result in test [3] is “Antagonist”.
Consider `O=S(=O)(Nc1ccc2c(ccn2CCCN2CCCCC2)c1)c1c(Cl)nc2sccn12`, for which the Ki in test [2] is > 1000 nM.
On to `CCCCN(CCCC)CCc1c[nH]c2ccc(NS(=O)(=O)c3cccc4ccccc34)cc12`, for which the Ki in test [2] was determined as 7.2 nM. For the same molecule, in test [3], the Activity entry is “Antagonist”.
The molecule `O=S(=O)(Nc1ccc2c(ccn2CCN2CCCCC2)c1)c1c(Cl)nc2sccn12` had a Ki in test [2] of 31.4 nM. In addition, the Activity result in test [3] is “Antagonist”.
In the case of `Cc1cccc2c1N(C1CCN(S(=O)(=O)c3cccc4cccnc34)CC1)C(=O)OC2`, in test [3], the Activity entry was “Antagonist”.
In test [2], `O=S(=O)(Nc1ccc2c(ccn2CCN2CCCC2)c1)c1c(Cl)nc2sccn12` gave a Ki of 9.8 nM. Moreover, the Activity entry in test [3] is “Antagonist”.
